Reference: article PMC3102230 (Chemistry & biology, 2011)
Where two headings read alike, the source gives them in different places.

Legend:
E. coli EF-G = test: Malachite green ribosome-dependent GTPase; format: biochemical; settings: for effect on rdGTPase activity of EF-G, ribosomes lacking L7/L12: E. coli 70SΔL7/L12 ribosomes, 12 hours at 20 °C (Figure 2G)
S. faecalis TetM = test: Malachite green rdGTPase assay, TetM; format: biochemical; settings: for effect on rdGTPase activity of TetM: E. coli 70S ribosomes, 1 μM ThS or 5 μM MiC (Figure 2B)
E. coli EF4 = test: Malachite green rdGTPase assay, EF4; format: biochemical; settings: for effect on rdGTPase activity of EF4: E. coli 70S ribosomes, 1 μM ThS or 5 μM MiC (Figure 2C); for effect on rdGTPase activity of EF4, ribosomes lacking L7/L12: E. coli 70SΔL7/L12 ribosomes, 12 hours at 20 °C (Figure 2H)
E. coli BipA = test: Malachite green rdGTPase assay, BipA; format: biochemical; settings: for effect on rdGTPase activity of BipA: E. coli 70S ribosomes, 1 μM ThS or 5 μM MiC (Figure 2D); for effect on rdGTPase activity of BipA, ribosomes lacking L7/L12: E. coli 70SΔL7/L12 ribosomes, 12 hours at 20 °C (Figure 2I)
E. coli EF-GΔG′ = test: Malachite green rdGTPase assay, EF-GΔG′; format: biochemical
[1] = tested on: E. coli lysate-based system; test: In vitro coupled transcription-translation assay; format: biochemical; settings: read-out: IC50, in vitro transcription-translation (synthesis of GFP); E. coli in vitro coupled transcription-translation system (Figure S3)
Outline: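 Coupled transcription-translation in an E. coli lysate-based system, run with or without test compound. GFP fluorescence was scanned with a blue laser module, and the images were quantified.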

Tet(O) = test: rdGTPase assay, Tet; format: biochemical; settings: data not shown
PRE complex = test: EF-G catalysed translocation assay; format: biochemical; settings: 10 μM Evn, E. coli fMetPhe-tRNAPhe(Prf16/20)
Outline: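 Initiation complex: ribosomes (2 μM), MFK mRNA (8 μM), IF1/IF2/IF3 (3 μM each), 1 mM GTP, [35S]fMet-tRNAfMet (3 μM), 25 min, buffer A pH 7.5, 37 °C. Combined with EF-Tu ternary complex for 45 sec. PRE complex sucrose-cushion purified (20 mM Mg2+). 0.1 μM PRE ± test compound stopped-flow mixed with 5 μM EF-G, 1 mM GTP. Proflavin excitation 460 nm, 495 nm long-pass. Double-exponential fits.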

[2] = tested on: IF2-dependent 70SIC formation; test: IF2-dependent 70SIC formation light scattering assay; format: biochemical, E. coli
Outline: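 Stopped-flow light scattering at 436 nm excitation with a 455 nm cut-off filter. It was premixed with test compound (0–5 μM), then rapidly mixed with 0.3 μM 50S subunits. All concentrations are final after mixing.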

POST complex = test: EF4-mediated back-translocation assay; format: biochemical, E. coli; settings: 5 μM Evn
Outline: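 POST complex formed from initiation and ternary complexes plus EF-G (0.2:1 to ribosomes) and 1 mM GTP, 37 °C, 10 min, then sucrose-cushion purified. 0.1 μM POST premixed with 0.15 μM tRNAfMet was stopped-flow mixed with 3 μM EF4, 0.5 mM GDPNP and test compound at 0–5 μM (final). Proflavin excitation 460 nm, 495 nm long-pass. Traces fit to a three-step back-translocation kinetic model.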

[3] = E. coli 70S ribosomes, 1 μM ThS or 5 μM MiC (Figure 2A)
[4] = E. coli 70S ribosomes, 1 μM ThS or 5 μM MiC (Figure 2F)

| Compound | effect on rdGTPase activity of EF-G (E. coli EF-G; [3]) | effect on rdGTPase activity of EF-G, ribosomes lacking L7/L12 (E. coli EF-G) | effect on rdGTPase activity of TetM (S. faecalis TetM) | effect on rdGTPase activity of EF4 (E. coli EF4) | effect on rdGTPase activity of EF4, ribosomes lacking L7/L12 (E. coli EF4) | effect on rdGTPase activity of BipA (E. coli BipA) | effect on rdGTPase activity of BipA, ribosomes lacking L7/L12 (E. coli BipA) | effect on rdGTPase activity of EF-GΔG′ (E. coli EF-GΔG′; [4]) | IC50 [1] [nM] | further results |
| --- | --- | --- | --- | --- | --- | --- | --- | --- | --- | --- |
| C=C(NC(=O)C(=C)NC(=O)c1csc(C2=N[C@@H]3c4csc(n4)[C@H]4NC(=O)c5csc(n5)[C@H]([C@](C)(O)[C@@H](C)O)NC(=O)[C@H]5CSC(=N5)/C(=C/C)NC(=O)[C@H]([C@@H](C)O)NC(=O)c5csc(n5)[C@]3(CC2)NC(=O)[C@H](C)NC(=O)C(=C)NC(=O)[C@H](C)NC(=O)[C@H]([C@@H](C)CC)N[C@@H]2C=Cc3c([C@H](C)O)cc(nc3[C@H]2O)C(=O)O[C@@H]4C)n1)C(N)=O [ThS, thiostrepton] | inhibited | inhibited | inhibited | inhibited | inhibited | inhibited | inhibited | inhibited | ~3000 | effect on rdGTPase activity of IF2 (E. coli IF2; E. coli 70S ribosomes, 1 μM ThS or 5 μM MiC (Figure 2E)): inhibited |
| C/C=C(\NC(=O)c1csc(-c2csc(-c3ccc4c(n3)-c3csc(n3)[C@H]([C@@H](C)O)NC(=O)c3csc(n3)[C@H](C(C)C)NC(=O)c3csc(n3)/C(=C/C)NC(=O)[C@H]([C@@H](C)O)NC(=O)c3csc-4n3)n2)n1)C(=O)NC[C@@H](C)O [MiC, micrococcin] | enhanced | inhibited | inhibited | inhibited | inhibited | inhibited | inhibited | inhibit, rather than stimulate | ~3000 |  |
| COC[C@H]1O[C@@H](O[C@@H]2OC[C@@H]3O[C@@]4(OC[C@@H](OC(=O)c5c(C)cc(O)cc5O)[C@@H]5OCO[C@H]54)O[C@H]3[C@H]2O)[C@@H](OC)[C@@H](O)[C@@H]1O[C@@H]1O[C@H](C)[C@H](OC)[C@H](O[C@@H]2O[C@H](C)[C@H]3O[C@]4(C[C@@H](O)[C@H](O[C@H]5C[C@@H](O[C@H]6C[C@](C)([N+](=O)[O-])[C@@H](OC)[C@H](C)O6)[C@H](OC(=O)c6c(C)c(Cl)c(O)c(Cl)c6OC)[C@@H](C)O5)[C@@H](C)O4)O[C@]3(C)[C@@H]2O)[C@H]1O [Evn, evernimicin] |  |  |  |  |  |  |  |  | ~2000 | effect on rdGTPase activity of EF-G (E. coli EF-G; increasing concentrations of Evn (Figure 5B)): little or no effect; effect on rdGTPase activity of Tet(M) (S. faecalis TetM; increasing concentrations of Evn (Figure 5D)): little or no effect; IC50 (E. coli EF4; read-out: IC50, inhibition of EF4 rdGTPase, E. coli 70S ribosomes (Figure 5F)): ~3000 nM; IC50 (E. coli BipA; read-out: IC50, inhibition of BipA rdGTPase, E. coli 70S ribosomes (Figure 5E)): ~20000 nM; effect on rdGTPase activity of EF-GΔG′ (E. coli EF-GΔG′; increasing concentrations of Evn (Figure 5C)): little or no effect; effect on rdGTPase of Tet(O) (Tet(O)): does not inhibit; apparent rate constant of translocation, Step 2 (PRE complex; control 1.3 ± 0.1 s^−1): 3.5 ± 0.2 s⁻¹; apparent rate constant of translocation, Step 1 (PRE complex; control 20.7 ± 0.6 s^−1): 28.1 ± 0.7 s⁻¹; effect on IF2-dependent light scattering (70SIC formation) ([2]; 5 μM Evn): almost all IF2-dependent light scattering was abolished; Ki ([2]; read-out: apparent Ki for inhibition of IF2-dependent 70SIC formation, reciprocal of IF2-dependent light scattering increase at 1 sec vs. Evn concentration): 1800 ± 200 nM; effect on EF4-catalyzed component of back-translocation (POST complex): completely abolished; effect on rdGTPase activity of IF2 (E. coli IF2; increasing concentrations of Evn (Figure 5A)): strongly inhibits; IC50 (E. coli IF2; read-out: IC50, inhibition of IF2 rdGTPase, E. coli 70S ribosomes (Figure 5A)): ~7000 nM |
